{"source": "ChEMBL document CHEMBL5303300", "about": "“EUbOPEN Chemogenomics Library - Multiplex” (2023)", "key": {"HEK-293T": {"test_system": "HEK-293T", "assay": "Multiplex assay against HEK293T", "type": "toxicity, cell-based", "details": "human, number of replicates 2", "outline": "(§1)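 Live cells were stained at seeding with Hoechst33342, BioTracker Green Microtubule Cytoskeleton Dye, MitoTracker Red and Annexin V Alexa Fluor 680, then imaged on a CQ1 microscope at 37°C and 5% CO2 after compound addition. CellPathfinder machine-learning gating split cells into Hoechst high-intensity objects or normal cells. Normal cells were split into healthy, pyknosed or fragmented nuclei, and pyknosed cells into mitotic or apoptotic. Tubulin, mitochondrial-mass and membrane-permeability phenotypes are per cents of healthy-nucleus cells.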"}, "U2OS": {"test_system": "U2OS", "assay": "Multiplex assay against U2OS", "type": "toxicity, cell-based", "details": "human, number of replicates 2", "outline": "as §1"}, "[1]": {"details": "12 h, 1 µM, compound concentration 1 uM"}, "[2]": {"details": "12 h, 10 µM, compound concentration 10 uM"}, "[3]": {"details": "24 h, 1 µM, compound concentration 1 uM"}, "[4]": {"details": "24 h, 10 µM, compound concentration 10 uM"}, "[5]": {"details": "48 h, 1 µM, compound concentration 1 uM"}, "[6]": {"details": "48 h, 10 µM, compound concentration 10 uM"}}, "note": "Several values for one entry are separate records, joined by “and”; a condition that tells them apart may be missing. Identical values can stand only once.", "data": [{"smiles": "CC(=O)N(CCN(C)C)c1ccc(N/C(=C2\\C(=O)Nc3cc(Cl)ccc32)c2ccccc2)cn1", "values": [{"measurement": "Population Apoptotic (%)", "setting": "HEK-293T; [1]", "value": "32% and 41%"}, {"measurement": "Population Fragmented Nuclei (%)", "setting": "HEK-293T; [1]", "value": 2, "unit": "%"}, {"measurement": "Population Healthy Nuclei (%)", "setting": "HEK-293T; [1]", "value": "84% and 85%"}, {"measurement": "Population Hoechst High Intensity Objects (%)", "setting": "HEK-293T; [1]", "value": 5, "unit": "%"}, {"measurement": "Population Membrane Permeable-Phenotype (%)", "setting": "HEK-293T; [1]", "value": "2% and 3%"}, {"measurement": "Population Mitochondria Different-Phenotype (%)", "setting": "HEK-293T; [1]", "value": "23% and 26%"}, {"measurement": "Population Mitotic Cells (%)", "setting": "HEK-293T; [1]", "value": "67% and 58%"}, {"measurement": "Population Normal (%)", "setting": "HEK-293T; [1]", "value": 94, "unit": "%"}, {"measurement": "Population Pyknosed Nuclei (%)", "setting": "HEK-293T; [1]", "value": 12, "unit": "%"}, {"measurement": "Population Tubulin-Different-Phenotype (%)", "setting": "HEK-293T; [1]", "value": "65% and 70%"}, {"measurement": "Total Cell Count", "setting": "HEK-293T; [1]", "value": "666 and 654"}, {"measurement": "Population Apoptotic (%)", "setting": "HEK-293T; [2]", "value": "64% and 79%"}, {"measurement": "Population Fragmented Nuclei (%)", "setting": "HEK-293T; [2]", "value": "3% and 4%"}, {"measurement": "Population Healthy Nuclei (%)", "setting": "HEK-293T; [2]", "value": "77% and 71%"}, {"measurement": "Population Hoechst High Intensity Objects (%)", "setting": "HEK-293T; [2]", "value": "14% and 17%"}, {"measurement": "Population Membrane Permeable-Phenotype (%)", "setting": "HEK-293T; [2]", "value": "1% and 3%"}, {"measurement": "Population Mitochondria Different-Phenotype (%)", "setting": "HEK-293T; [2]", "value": "93% and 91%"}, {"measurement": "Population Mitotic Cells (%)", "setting": "HEK-293T; [2]", "value": "35% and 20%"}, {"measurement": "Population Normal (%)", "setting": "HEK-293T; [2]", "value": "85% and 82%"}, {"measurement": "Population Pyknosed Nuclei (%)", "setting": "HEK-293T; [2]", "value": "19% and 24%"}, {"measurement": "Population Tubulin-Different-Phenotype (%)", "setting": "HEK-293T; [2]", "value": "90% and 92%"}, {"measurement": "Total Cell Count", "setting": "HEK-293T; [2]", "value": "227 and 197"}, {"measurement": "Population Apoptotic (%)", "setting": "HEK-293T; [3]", "value": 28, "unit": "%"}, {"measurement": "Population Fragmented Nuclei (%)", "setting": "HEK-293T; [3]", "value": "1% and 4%"}, {"measurement": "Population Healthy Nuclei (%)", "setting": "HEK-293T; [3]", "value": "89% and 87%"}, {"measurement": "Population Hoechst High Intensity Objects (%)", "setting": "HEK-293T; [3]", "value": "6% and 7%"}, {"measurement": "Population Membrane Permeable-Phenotype (%)", "setting": "HEK-293T; [3]", "value": "1% and 3%"}, {"measurement": "Population Mitochondria Different-Phenotype (%)", "setting": "HEK-293T; [3]", "value": "12% and 10%"}, {"measurement": "Population Mitotic Cells (%)", "setting": "HEK-293T; [3]", "value": 71, "unit": "%"}, {"measurement": "Population Normal (%)", "setting": "HEK-293T; [3]", "value": "93% and 92%"}, {"measurement": "Population Pyknosed Nuclei (%)", "setting": "HEK-293T; [3]", "value": "9% and 8%"}, {"measurement": "Population Tubulin-Different-Phenotype (%)", "setting": "HEK-293T; [3]", "value": "51% and 49%"}, {"measurement": "Total Cell Count", "setting": "HEK-293T; [3]", "value": "869 and 891"}, {"measurement": "Population Apoptotic (%)", "setting": "HEK-293T; [4]", "value": "87% and 94%"}, {"measurement": "Population Fragmented Nuclei (%)", "setting": "HEK-293T; [4]", "value": "6% and 4%"}, {"measurement": "Population Healthy Nuclei (%)", "setting": "HEK-293T; [4]", "value": "80% and 83%"}, {"measurement": "Population Hoechst High Intensity Objects (%)", "setting": "HEK-293T; [4]", "value": "20% and 23%"}, {"measurement": "Population Membrane Permeable-Phenotype (%)", "setting": "HEK-293T; [4]", "value": "0% and 2%"}, {"measurement": "Population Mitochondria Different-Phenotype (%)", "setting": "HEK-293T; [4]", "value": "95% and 92%"}, {"measurement": "Population Mitotic Cells (%)", "setting": "HEK-293T; [4]", "value": "12% and 5%"}, {"measurement": "Population Normal (%)", "setting": "HEK-293T; [4]", "value": "79% and 76%"}, {"measurement": "Population Pyknosed Nuclei (%)", "setting": "HEK-293T; [4]", "value": "13% and 12%"}, {"measurement": "Population Tubulin-Different-Phenotype (%)", "setting": "HEK-293T; [4]", "value": "93% and 92%"}, {"measurement": "Total Cell Count", "setting": "HEK-293T; [4]", "value": "229 and 181"}, {"measurement": "Population Apoptotic (%)", "setting": "HEK-293T; [5]", "value": "12% and 13%"}, {"measurement": "Population Fragmented Nuclei (%)", "setting": "HEK-293T; [5]", "value": "11% and 6%"}, {"measurement": "Population Healthy Nuclei (%)", "setting": "HEK-293T; [5]", "value": "83% and 88%"}, {"measurement": "Population Hoechst High Intensity Objects (%)", "setting": "HEK-293T; [5]", "value": "7% and 9%"}, {"measurement": "Population Membrane Permeable-Phenotype (%)", "setting": "HEK-293T; [5]", "value": 3, "unit": "%"}, {"measurement": "Population Mitochondria Different-Phenotype (%)", "setting": "HEK-293T; [5]", "value": "1% and 3%"}, {"measurement": "Population Mitotic Cells (%)", "setting": "HEK-293T; [5]", "value": "87% and 86%"}, {"measurement": "Population Normal (%)", "setting": "HEK-293T; [5]", "value": "93% and 90%"}, {"measurement": "Population Pyknosed Nuclei (%)", "setting": "HEK-293T; [5]", "value": "4% and 5%"}, {"measurement": "Population Tubulin-Different-Phenotype (%)", "setting": "HEK-293T; [5]", "value": "25% and 29%"}, {"measurement": "Total Cell Count", "setting": "HEK-293T; [5]", "value": "1828 and 1568"}, {"measurement": "Population Apoptotic (%)", "setting": "HEK-293T; [6]", "value": "86% and 90%"}, {"measurement": "Population Fragmented Nuclei (%)", "setting": "HEK-293T; [6]", "value": "9% and 5%"}, {"measurement": "Population Healthy Nuclei (%)", "setting": "HEK-293T; [6]", "value": "81% and 83%"}, {"measurement": "Population Hoechst High Intensity Objects (%)", "setting": "HEK-293T; [6]", "value": "20% and 19%"}, {"measurement": "Population Membrane Permeable-Phenotype (%)", "setting": "HEK-293T; [6]", "value": "0% and 3%"}, {"measurement": "Population Mitochondria Different-Phenotype (%)", "setting": "HEK-293T; [6]", "value": "77% and 80%"}, {"measurement": "Population Mitotic Cells (%)", "setting": "HEK-293T; [6]", "value": "13% and 10%"}, {"measurement": "Population Normal (%)", "setting": "HEK-293T; [6]", "value": "79% and 80%"}, {"measurement": "Population Pyknosed Nuclei (%)", "setting": "HEK-293T; [6]", "value": "8% and 10%"}, {"measurement": "Population Tubulin-Different-Phenotype (%)", "setting": "HEK-293T; [6]", "value": 93, "unit": "%"}, {"measurement": "Total Cell Count", "setting": "HEK-293T; [6]", "value": "324 and 235"}, {"measurement": "Population Apoptotic (%)", "setting": "U2OS; [1]", "value": "72% and 71%"}, {"measurement": "Population Healthy Nuclei (%)", "setting": "U2OS; [1]", "value": "84% and 68%"}, {"measurement": "Population Hoechst High Intensity Objects (%)", "setting": "U2OS; [1]", "value": "0% and 1%"}, {"measurement": "Population Membrane Permeable-Phenotype (%)", "setting": "U2OS; [1]", "value": "1% and 10%"}, {"measurement": "Population Mitochondria Different-Phenotype (%)", "setting": "U2OS; [1]", "value": "0% and 2%"}, {"measurement": "Population Mitotic Cells (%)", "setting": "U2OS; [1]", "value": "27% and 28%"}, {"measurement": "Population Normal (%)", "setting": "U2OS; [1]", "value": "100% and 98%"}, {"measurement": "Population Pyknosed Nuclei (%)", "setting": "U2OS; [1]", "value": "11% and 12%"}, {"measurement": "Population Tubulin-Different-Phenotype (%)", "setting": "U2OS; [1]", "value": "52% and 23%"}, {"measurement": "Population Apoptotic (%)", "setting": "U2OS; [2]", "value": "64% and 80%"}, {"measurement": "Population Fragmented Nuclei (%)", "setting": "U2OS; [2]", "value": "11% and 8%"}, {"measurement": "Population Healthy Nuclei (%)", "setting": "U2OS; [2]", "value": "54% and 60%"}, {"measurement": "Population Hoechst High Intensity Objects (%)", "setting": "U2OS; [2]", "value": "0% and 1%"}, {"measurement": "Population Membrane Permeable-Phenotype (%)", "setting": "U2OS; [2]", "value": "13% and 19%"}, {"measurement": "Population Mitochondria Different-Phenotype (%)", "setting": "U2OS; [2]", "value": "86% and 59%"}, {"measurement": "Population Mitotic Cells (%)", "setting": "U2OS; [2]", "value": "35% and 19%"}, {"measurement": "Population Normal (%)", "setting": "U2OS; [2]", "value": "100% and 98%"}, {"measurement": "Population Pyknosed Nuclei (%)", "setting": "U2OS; [2]", "value": "33% and 30%"}, {"measurement": "Population Tubulin-Different-Phenotype (%)", "setting": "U2OS; [2]", "value": "86% and 71%"}, {"measurement": "Population Apoptotic (%)", "setting": "U2OS; [3]", "value": "72% and 40%"}, {"measurement": "Population Fragmented Nuclei (%)", "setting": "U2OS; [3]", "value": "3% and 11%"}, {"measurement": "Population Healthy Nuclei (%)", "setting": "U2OS; [3]", "value": "85% and 79%"}, {"measurement": "Population Hoechst High Intensity Objects (%)", "setting": "U2OS; [3]", "value": "0% and 1%"}, {"measurement": "Population Membrane Permeable-Phenotype (%)", "setting": "U2OS; [3]", "value": "2% and 4%"}, {"measurement": "Population Mitochondria Different-Phenotype (%)", "setting": "U2OS; [3]", "value": 0, "unit": "%"}, {"measurement": "Population Mitotic Cells (%)", "setting": "U2OS; [3]", "value": "27% and 60%"}, {"measurement": "Population Normal (%)", "setting": "U2OS; [3]", "value": "100% and 98%"}, {"measurement": "Population Pyknosed Nuclei (%)", "setting": "U2OS; [3]", "value": "10% and 9%"}, {"measurement": "Population Tubulin-Different-Phenotype (%)", "setting": "U2OS; [3]", "value": "59% and 33%"}]}]}
